Here are results for eight compounds from publication PMC9047252 (RSC Advances, 2020).

Bounds are passed on as bounds.

The test system of assay [1] is K562/ADR cells. Nature of the assay: CCK-8 antiproliferative assay, K562/ADR. In kind it is cell-based. As to conditions: Homo sapiens, 72 h, read-out: IC50 K562/ADR. In short, it runs like this: (§1)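 Cells seeded at 2500–3000 per well and held at 37 °C for 24 h, then exposed in triplicate to a range of test compound concentrations for 72 h, with 0.1% DMSO as control. CCK-8 added and incubated 2 h at 37 °C, then absorbance read at 450 nm. IC50 calculated and given as mean ± SD from three independent experiments.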

In another assay the test system is LO2 cells. Nature of the assay: CCK-8 cytotoxicity assay, LO2. In kind it is cell-based. As to conditions: Homo sapiens, L02, 72 h, read-out: IC50 LO2. In short, it runs like this:
as §1

Assay [2] concerns K562 cells. The experiment in a line: CCK-8 antiproliferative assay, K562. In kind it is cell-based. The following applies: Homo sapiens, K562, 72 h, read-out: IC50 K562. The procedure, abridged: as §1
The next assay deals with HT-29 cells. The following applies: read-out: IC50 in HT-29 cells; cited from earlier work.
Assay [3] deals with K562 cells. Nature of the assay: Western blot analysis, K562. In kind it is cell-based, human. The following applies: 10c 1, 5, 10 μM, 3 10 μM, 24 h.
For assay [4], the system named is K562 cells. The experiment in a line: Intracellular NO, DAF-FM DA, K562. The following applies: 10c 1, 10, 100 μM, 3 and 7 100 μM, 3 h. In kind it is cell-based, human. In short, it runs like this:
(§2)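 Cells exposed to 0.1% DMSO or test compound at 37 °C for 3 h. Harvested, PBS-washed, and loaded with DAF-FM DA (50 μmol L−1) in incubation buffer at 37 °C for 30 min. Washed again, then NO fluorescence read by fluorescence microscopy and microplate reader. Three independent experiments, mean ± SD; Student's t-test against control.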

Assay [5] concerns K562/ADR cells. The experiment in a line: Western blot analysis, K562/ADR. In kind it is cell-based, human. As to conditions: 10c 1, 5, 10 μM, 3 10 μM, 24 h.
Assay [6] concerns K562/ADR cells. Nature of the assay: Intracellular NO, DAF-FM DA, K562/ADR. In kind it is cell-based, human. As to conditions: 10c 1, 10, 100 μM, 3 and 7 100 μM, 3 h. In short, it runs like this: as §2

Consider `COc1cccc2c1C(=O)c1c(O)c3c(c(O)c1C2=O)C[C@@](O)(C(=O)CO)C[C@@H]3O[C@H]1C[C@H](N)[C@H](O)[C@H](C)O1` [ADR, adriamycin], for which the IC50 is 9.16 ± 0.658 µM with K562/ADR cells [1], 2.74 ± 0.123 µM in the assay on LO2 cells and 0.672 ± 0.056 µM in the assay on K562 cells [2].
Taken in the same sequence, the figures for `COC(=O)C[C@](O)(CCCC(C)(C)O)C(=O)O[C@@H]1C(OC)=C[C@]23CCCN2CCc2cc4c(cc2[C@H]13)OCO4` [HHT, homoharringtonine] were 3.26 ± 0.082 µM, 0.915 ± 0.149 µM and 0.367 ± 0.011 µM.
With `O=C(CCCO[N+](=O)[O-])Oc1ccccc1C(=O)Oc1ccc(-c2cc(=S)ss2)cc1` [NOSH-1], in the assay with HT-29 cells, the IC50 is 0.048 µM.
Consider `C[C@@H]1CC[C@H]2[C@@H](C)C(=O)O[C@@H]3O[C@@]4(C)CC[C@@H]1[C@]32OO4` [compound 1, Artemisinin], for which the IC50 in the assay on K562/ADR cells [1] is over 200 µM; in the assay with LO2 cells it was 83.3 ± 1.99 µM; in the assay with K562 cells [2] it was 11.1 ± 0.832 µM.
The matching figures for `C[C@H]1[C@@H](O)O[C@@H]2O[C@@]3(C)CC[C@H]4[C@H](C)CC[C@@H]1[C@@]24OO3` [compound 2, dihydroartemisinin]: 28.1 ± 1.09 µM, 19.9 ± 1.66 µM and 8.67 ± 0.277 µM.
Turning to `C[C@H]1[C@H](OC(=O)CCC(=O)O)O[C@@H]2O[C@@]3(C)CC[C@H]4[C@H](C)CC[C@@H]1[C@@]24OO3` [compound 3, artesunate], the values for the IC50 with K562/ADR cells [1], in the assay with LO2 cells and with K562 cells [2] were 36.4 ± 2.9 µM, 19.9 ± 0.331 µM and 10.2 ± 0.135 µM, respectively. The AKT phosphorylation entry with K562 cells [3] and with K562/ADR cells [5] was “clearly reduced the levels of AKT phosphorylation” each time. Moreover, the “AMPK and JNK phosphorylation” value in the assay on K562 cells [3] is “up-regulated the levels of AMPK and JNK phosphorylation”; with K562/ADR cells [5], “up-regulated the levels of AMPK and JNK phosphorylation”. Besides, the “generation of intracellular NO” value in the assay with K562 cells [4] and with K562/ADR cells [6] was “increased the intracellular NO levels” in each case.
As to `Oc1ccc(-c2cc(=S)ss2)cc1` [compound 4, 5-(4-hydroxyphenyl)-3H-1,2-dithiole-3-thione], the IC50 in the assay on K562/ADR cells [1], in the assay on LO2 cells and in the assay with K562 cells [2] was over 200 µM each time.
`O=[N+]([O-])O[C@@H]1CO[C@H]2[C@@H]1OC[C@@H]2O` [compound 7, isosorbide 5-mononitrate]: the IC50 in the assay on K562/ADR cells [1], in the assay with LO2 cells and in the assay with K562 cells [2] was over 200 µM in each case. The “generation of intracellular NO” value with K562 cells [4] and in the assay on K562/ADR cells [6] was “increased the intracellular NO levels” in each case.
